ChEMBL document CHEMBL4219134, “Xanthone derivatives as phosphoglycerate mutase 1 inhibitors: Design, synthesis, and biological evaluation” (Bioorg Med Chem, 2018)

Assays:
[1] = target: T1, Phosphoglycerate mutase 1 (Homo sapiens, UniProt P18669); experiment: Inhibition of recombinant PGAM1 (unknown origin) using 3-PG as substrate preincubated for 2 mins followed by substrate addition
Method in brief: (§1)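 Recombinant PGAM1 plus compound (DMSO) in 50 mM Tris pH 8.0, preincubated 2 min at room temperature. Started with 3PG (200 mM stock); NADH oxidation read as OD340 decrease. IC50 from triplicates, mean ± sd.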
Target sequence in this assay (P18669 whole entry): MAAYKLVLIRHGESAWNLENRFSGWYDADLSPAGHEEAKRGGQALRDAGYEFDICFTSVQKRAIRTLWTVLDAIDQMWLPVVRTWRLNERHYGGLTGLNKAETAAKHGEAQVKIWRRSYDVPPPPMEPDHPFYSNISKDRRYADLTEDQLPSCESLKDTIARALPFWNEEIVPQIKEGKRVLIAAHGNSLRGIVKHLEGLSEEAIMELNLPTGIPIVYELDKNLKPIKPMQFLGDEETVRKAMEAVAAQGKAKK

Homo sapiens [2] = organism: Homo sapiens; experiment: Inhibition of enolase (unknown origin) at 5 uM using 2-PG relative to control
Method in brief: (§2)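 PGAM1 omitted to test the downstream coupling enzymes. Compound (0.5 mM stock) preincubated 2 min at room temperature in 50 mM Tris pH 8.0. OD340 decrease read; inhibition ratio at 5 µM.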

PANC-1 = experiment: Antiproliferative activity against human PANC1 cells after 72 hrs by MTT assay; type: functional, cell-based; conditions: PANC-1, 72 h
Method in brief: (§3)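 MTT assay: 2 × 10^3 cells per well, cultured 24 h at 37 °C. Compound then added for 72 h at 37 °C, followed by 0.5 mg mL-1 MTT for 4 h. Formazan dissolved in DMSO and absorbance read at 570 nm. IC50 from triplicate experiments, mean ± sd.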

NCI-H1299 = experiment: Antiproliferative activity against human H1299 cells after 72 hrs by MTT assay; type: functional, cell-based; conditions: NCI-H1299, 72 h; method in brief: as §3
Homo sapiens [3] = organism: Homo sapiens; experiment: Inhibition of pyruvate kinase (unknown origin) at 5 uM using 2-PG relative to control; method in brief: as §2
[4] = target: L-lactate dehydrogenase (Homo sapiens) (UniProt V9HWB9); experiment: Inhibition of LDH (unknown origin) at 5 uM using 2-PG relative to control; method in brief: as §2
MCF7 = experiment: Antiproliferative activity against human MCF7 cells after 72 hrs by MTT assay; type: functional, cell-based; conditions: MCF7, 72 h; method in brief: as §3
[5] = target: T1, Phosphoglycerate mutase 1; experiment: Inhibition of recombinant PGAM1 (unknown origin) at 20 uM using 3-PG as substrate preincubated for 2 mins followed by substrate addition relative to control
Method in brief: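 Same coupled PGAM1 assay: recombinant enzyme preincubated 2 min at room temperature with compound in 50 mM Tris pH 8.0. Enolase/PK/LDH mix with ADP, MgCl2, KCl and NADH added, then 3PG (200 mM stock) to start. OD340 decrease measured; inhibition ratio recorded at 20 µM.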
Target sequence in this assay (P18669 2-254 limits assumed): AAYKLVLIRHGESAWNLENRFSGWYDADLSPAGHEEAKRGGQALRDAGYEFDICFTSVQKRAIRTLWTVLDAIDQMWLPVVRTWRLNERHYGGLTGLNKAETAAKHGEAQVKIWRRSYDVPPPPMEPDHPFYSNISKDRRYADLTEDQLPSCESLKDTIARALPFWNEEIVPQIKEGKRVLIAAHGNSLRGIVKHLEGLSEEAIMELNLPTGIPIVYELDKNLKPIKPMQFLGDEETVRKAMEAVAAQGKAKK

[6] = target: T1, Phosphoglycerate mutase 1; experiment: Inhibition of PGAM1 (unknown origin); method in brief: as §1
Target sequence in this assay (P18669 whole entry): as the sequence (P18669 whole entry) above

[7] = target: T1, Phosphoglycerate mutase 1; experiment: Binding affinity to PGAM1 (unknown origin) assessed as change in melting temperature by SYPRO Orange-dye based fluorescence thermal shift assay
Method in brief: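 PGAM1 protein at 200 µg/ml with compound at 12.5 to 50 µM in 20 mM Tris-HCl, 100 mM NaCl, pH 7.4. Melting monitored by SYPRO orange fluorescence at 610 nm; Tm shift recorded.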
Target sequence in this assay (P18669 2-254 limits assumed): as the sequence (P18669 2-254 limits assumed) above

[8] = target: T1, Phosphoglycerate mutase 1; experiment: Inhibition of PGAM1 in human MDA-MB-231 cells using 3-PGA as substrate after 2 hrs in by UV-vis spectrophotometric method; type: cell-based
Target sequence in this assay (P18669 whole entry): as the sequence (P18669 whole entry) above

Row | IC50 [1] [µM] | inhibition (Homo sapiens [2]) [%] | IC50 (PANC-1) [µM] | IC50 (NCI-H1299) [µM] | inhibition (Homo sapiens [3]) [%] | inhibition [4] [%] | IC50 (MCF7) [µM] | inhibition [5] [%] | IC50 [6] [nM] | Activity [7] | IC50 [8] [µM] | SMILES
1 | 4.2 | 10 | > 200 | > 40 | 10 | 10 | 40.1 |  |  |  |  | N#Cc1ccc(S(=O)(=O)Nc2cc3oc4cccc(O)c4c(=O)c3c(O)c2O)cc1
2 | 1 | 5 | > 200 | 8.1 | 5 | 5 | 47.6 |  |  |  |  | O=c1c2c(O)cccc2oc2cc(NS(=O)(=O)c3ccc(N4CCCCC4)cc3)c(O)c(O)c12
3 | > 20 |  |  |  |  |  |  | < 10 |  |  |  | COc1c(NS(=O)(=O)c2ccc(C(C)(C)C)cc2)cc2oc3cccc(OC)c3c(=O)c2c1O
4 |  |  |  |  |  |  |  |  | 2300 |  |  | O=C1c2ccccc2C(=O)c2c1cc(S(=O)(=O)O)c(O)c2O [ALIZARIN RED]
5 | > 20 |  |  |  |  |  |  | < 10 |  |  |  | COc1c(NS(=O)(=O)c2ccccc2)cc2oc3cccc(OC)c3c(=O)c2c1O
6 | 3.6 | 15 | 91.4 | 10.2 | 15 | 15 | 15.5 |  |  |  |  | O=c1c2c(O)cccc2oc2cc(NS(=O)(=O)c3ccc(Cl)cc3)c(O)c(O)c12
7 | > 20 |  |  |  |  |  |  | < 10 |  |  |  | COc1c(NS(=O)(=O)c2ccc(I)cc2)cc2oc3cccc(OC)c3c(=O)c2c1O
8 | > 20 |  |  |  |  |  |  | < 10 |  |  |  | COc1c(NS(=O)(=O)c2ccc(F)cc2)cc2oc3cccc(OC)c3c(=O)c2c1O
9 | 1.2 | 8 | > 200 | 12.9 | 8 | 8 | 44.9 |  |  |  |  | O=c1c2c(O)cccc2oc2cc(NS(=O)(=O)c3ccc(-c4ccccc4)cc3)c(O)c(O)c12
10 | > 20 |  |  |  |  |  |  | < 10 |  |  |  | COc1c(NS(=O)(=O)c2cccc(OC(F)(F)F)c2)cc2oc3cccc(OC)c3c(=O)c2c1O
11 | 2.6 | 1 | > 200 | 10.7 | 1 | 1 | 13.4 |  |  |  |  | CC(C)(C)c1ccc(S(=O)(=O)Nc2cc3oc4cccc(O)c4c(=O)c3c(O)c2O)cc1
12 | > 20 |  |  |  |  |  |  | < 10 |  |  |  | COc1c(NS(=O)(=O)c2cccc3ccccc23)cc2oc3cccc(OC)c3c(=O)c2c1O
13 | 2.1 | 13 | > 200 | 53 | 13 | 13 | 18.4 |  |  |  |  | N#Cc1cccc(S(=O)(=O)Nc2cc3oc4cccc(O)c4c(=O)c3c(O)c2O)c1
14 | 0.5 | 9 | 35.3 | 10.7 | 9 | 9 | 26.6 |  |  | Dose-dependent effect |  | O=c1c2c(O)cccc2oc2cc(NS(=O)(=O)c3ccc(C4CCCCC4)cc3)c(O)c(O)c12
15 | > 20 |  |  |  |  |  |  | < 10 |  |  |  | COc1c(NS(=O)(=O)c2ccc(C)cc2)cc2oc3cccc(OC)c3c(=O)c2c1O
16 | 1.9 | 11 | 34.5 | 24.3 | 11 | 11 | 13.5 |  |  |  |  | O=c1c2c(O)cccc2oc2cc(NS(=O)(=O)c3ccc(I)cc3)c(O)c(O)c12
17 | > 20 |  |  |  |  |  |  | < 10 |  |  |  | COc1c(NS(=O)(=O)c2ccc(Cl)cc2)cc2oc3cccc(OC)c3c(=O)c2c1O
18 | 1.9 | 12 | > 200 | 62.9 | 12 | 12 | > 200 |  |  |  |  | O=c1c2c(O)cccc2oc2cc(NS(=O)(=O)Cc3ccccc3)c(O)c(O)c12

Row | IC50 [1] [µM] | inhibition (Homo sapiens [2]) [%] | IC50 (PANC-1) [µM] | IC50 (NCI-H1299) [µM] | inhibition (Homo sapiens [3]) [%] | inhibition [4] [%] | IC50 (MCF7) [µM] | inhibition [5] [%] | IC50 [6] [nM] | Activity [7] | IC50 [8] [µM] | SMILES
19 | > 20 |  |  |  |  |  |  | < 10 |  |  |  | COc1c(NS(=O)(=O)c2cc(C(F)(F)F)ccc2C(F)(F)F)cc2oc3cccc(OC)c3c(=O)c2c1O
20 | > 20 |  |  |  |  |  |  | < 10 |  |  |  | COc1c(NS(=O)(=O)c2ccc(C#N)cc2)cc2oc3cccc(OC)c3c(=O)c2c1O
21 | 7.2 | 2 | 20.7 | 13.2 | 2 | 2 | 44.9 |  |  |  |  | Cc1ccc(S(=O)(=O)Nc2cc3oc4cccc(O)c4c(=O)c3c(O)c2O)cc1
22 | 5.5 | 1 | > 200 | 21.9 | 1 | 1 | 20.8 |  |  |  |  | O=c1c2c(O)cccc2oc2cc(NS(=O)(=O)c3ccc(F)cc3)c(O)c(O)c12
23 | > 20 |  |  |  |  |  |  | < 10 |  |  |  | COc1c(NS(=O)(=O)c2ccc(-c3ccccc3)cc2)cc2oc3cccc(OC)c3c(=O)c2c1O
24 | 1.7 | 7 | 101 | 23.2 | 7 | 7 | 27.3 |  |  |  |  | O=c1c2c(O)cccc2oc2cc(NS(=O)(=O)c3cccc4ccccc34)c(O)c(O)c12
25 | > 20 |  |  |  |  |  |  | < 10 |  |  |  | COc1c(NS(=O)(=O)Cc2ccccc2)cc2oc3cccc(OC)c3c(=O)c2c1O
26 | 1.6 | 9 | > 200 | 22.6 | 9 | 9 | 43.3 |  |  |  |  | O=c1c2c(O)cccc2oc2cc(NS(=O)(=O)c3ccc4ccccc4c3)c(O)c(O)c12
27 | > 20 |  |  |  |  |  |  | < 10 |  |  |  | COc1c(NS(=O)(=O)c2ccc3ccccc3c2)cc2oc3cccc(OC)c3c(=O)c2c1O
28 | 3.5 | -1 | 58.5 | 10.3 | -1 | -1 | 30.2 |  |  |  |  | O=c1c2c(O)cccc2oc2cc(NS(=O)(=O)c3ccc(C(F)(F)F)cc3)c(O)c(O)c12
29 | > 20 |  |  |  |  |  |  | < 10 |  |  |  | COc1c(NS(=O)(=O)c2ccc(Br)cc2)cc2oc3cccc(OC)c3c(=O)c2c1O
30 | 5.8 | 12 | 116 | 13.9 | 12 | 12 | 20.5 |  |  |  |  | O=c1c2c(O)cccc2oc2cc(NS(=O)(=O)c3cccc(OC(F)(F)F)c3)c(O)c(O)c12
31 | > 20 |  |  |  |  |  |  | < 10 |  |  |  | COc1c(NS(=O)(=O)c2ccc(C(F)(F)F)cc2)cc2oc3cccc(OC)c3c(=O)c2c1O
32 | > 20 |  |  |  |  |  |  | < 10 |  |  |  | COc1c(NS(=O)(=O)c2ccc(C3CCCCC3)cc2)cc2oc3cccc(OC)c3c(=O)c2c1O
33 | > 20 |  |  |  |  |  |  | < 10 |  |  |  | COc1c(NS(=O)(=O)c2ccc(N3CCCC3)cc2)cc2oc3cccc(OC)c3c(=O)c2c1O
34 | > 20 |  |  |  |  |  |  | < 10 |  |  |  | COc1c(NS(=O)(=O)c2cccc(C#N)c2)cc2oc3cccc(OC)c3c(=O)c2c1O
35 |  |  |  |  |  |  |  |  |  |  | 33 | C#CCCCC(=O)OC(C)(C)[C@H]1CC[C@]2(CO2)[C@@H](OC(=O)N[C@@H](Cc2c[nH]c3ccccc23)C(=O)OCc2ccccc2)C1
36 | > 20 |  |  |  |  |  |  | < 10 |  |  |  | COc1c(NS(=O)(=O)c2ccc(N3CCCCC3)cc2)cc2oc3cccc(OC)c3c(=O)c2c1O
